Measurements published in ChEMBL document CHEMBL1141224, “Parallel solution-phase and microwave-assisted synthesis of new S-DABO derivatives endowed with subnanomolar anti-HIV-1 activity” (J Med Chem, 2005).
Activity calls are given as the source filed them. The rule behind the calls is not given here.

Key:
[1] = tested on: Human immunodeficiency virus type 1 reverse transcriptase (Human immunodeficiency virus 1), Q72547 [K103N]; assay: Inhibition of K103N mutant HIV1 reverse transcriptase by [3H]dTTP poly(rA)/oligo(dT) incorporation at 400 uM
Procedure, shortened: (§1)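 RNA-dependent DNA polymerase assay of recombinant RT at 5–10 nM. Template: poly(rA)/oligo(dT) (0.3 μM 3'-OH ends) with 10 μM [3H]-dTTP. Run 10 min at 37 °C with increasing inhibitor. TCA-precipitated product was counted on GF/C filters. Highest concentration tested was 400 μM.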

[2] = target: Human immunodeficiency virus type 1 reverse transcriptase (Human immunodeficiency virus 1) (UniProt Q72547)
[3] = tested on: Human immunodeficiency virus type 1 reverse transcriptase (Human immunodeficiency virus 1), Q72547 [Y181I]; assay: Inhibition of Y181I mutant HIV1 reverse transcriptase by [3H]dTTP poly(rA)/oligo(dT) incorporation at 400 uM; procedure, shortened: as §1
[4] = tested on: Human immunodeficiency virus 1; assay: Antiviral activity against wild type HIV1 NL4-3 infected MT4 cells by MTT method; type: functional, organism-based; details: Human immunodeficiency virus 1, NL4-3, MT4
Procedure, shortened: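 MT-4 lymphoid cells infected with HIV-1 NL4-3 in the presence of graded drug concentrations. Viable cells counted by MTT colorimetric assay at day 5 post-infection. EC50 is the concentration protecting 50% of cells from HIV-induced death. Mean of at least two experiments.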

[5] = tested on: Human immunodeficiency virus 1; assay: Antiviral activity against HIV1 K103N mutant strain infected MT4 cells by MTT method; type: functional, organism-based; details: Human immunodeficiency virus 1, K103N
[6] = tested on: Human immunodeficiency virus 1; assay: Antiviral activity against HIV1 Y188L mutant strain infected MT4 cells by MTT method; type: functional, organism-based; details: for EC50: Human immunodeficiency virus 1, Y188L, MT4
[7] = tested on: MT4; assay: Cytotoxicity against MT4 cells by MTT method; type: functional; details: Homo sapiens
Procedure, shortened: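 Mock-infected MT-4 cells exposed to graded drug concentrations. Viability assessed by MTT colorimetric method at day 5. CC50 is the concentration causing 50% death of noninfected cells. Mean of at least two experiments.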

[8] = tested on: Human immunodeficiency virus 1; assay: Antiviral activity against HIV1 IRLL98 mutant strain infected MT4 cells by MTT method; type: functional, organism-based; details: Human immunodeficiency virus 1, IRLL98, MT4
Procedure, shortened: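 MT-4 cells infected with the HIV-1 mutant strain, or mock-infected for cytotoxicity, in the presence of a range of drug concentrations. Viable cells were counted by MTT colorimetric assay on day 5 post-infection. EC50 is the concentration that blocks 50% of HIV-induced cell death. Values are the mean of at least two experiments. IRLL98 carries RT mutations K101Q, Y181C and G190A, plus NRTI mutations.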

[9] = tested on: Human immunodeficiency virus type 1 reverse transcriptase (Human immunodeficiency virus 1), Q72547 [Y181I]
[10] = tested on: Human immunodeficiency virus type 1 reverse transcriptase (Human immunodeficiency virus 1), Q72547 [K103N]
[11] = target: Human immunodeficiency virus type 1 reverse transcriptase (Human immunodeficiency virus 1) (UniProt Q72547); assay: Inhibition of wild type HIV1 reverse transcriptase by [3H]dTTP poly(rA)/oligo(dT) incorporation at 400 uM; procedure, shortened: as §1

Row | SMILES | ID50 [1] | ID50 [2] [µM] | ID50 [3] | EC50 [4] [µM] | EC50 [5] [µM] | EC50 [6] [µM] | CC50 [7] [µM] | EC50 [8] [µM] | ID50 [9] [µM] | ID50 [10] [µM] | ID50 [11] | Inhibition [6] [%]
1 | CCOc1ccc(CSc2nc(O)c(C)c(Cc3c(Cl)cccc3Cl)n2)cc1 | inactive | 2 | inactive | 0.25 | > 58 | > 58 | > 58 | 1.9 |  |  |  | 
2 | COc1ccc(CSc2nc(Cc3c(Cl)cccc3Cl)c(C)c(=O)[nH]2)cc1 |  | 0.004 |  | 0.007 | 4.7 | > 32 | 32 | 0.047 | 150 | 102 |  | 
3 | COc1ccc(CCSc2nc(Cc3c(Cl)cccc3Cl)c(C)c(=O)[nH]2)cc1 |  | 0.026 |  | < 0.00014 | 0.87 | 6.9 | > 57 | 0.00022 | 1.5 | 3.2 |  | 
4 | Cc1c(O)nc(S(=O)(=O)Cc2ccc(Br)cc2)nc1Cc1c(Cl)cccc1Cl | inactive |  | inactive | > 50 | > 50 | > 50 | > 50 | > 50 |  |  | inactive | 
5 | Cc1c(O)nc(SCc2ccc(Br)cc2)nc1Cc1c(Cl)cccc1Cl |  | 0.39 | inactive | 0.79 | > 53 | > 53 | 13 | > 53 |  | 9 |  | 
6 | Cc1c(O)nc(SCc2cccc(C#N)c2)nc1Cc1c(Cl)cccc1Cl | inactive | 9.5 | inactive | 0.89 | > 60 | > 60 | > 60 | 5 |  |  |  | 
7 | Cc1cn([C@H]2C[C@H](N=[N+]=[N-])[C@@H](CO)O2)c(=O)[nH]c1=O [ZIDOVUDINE] |  |  |  | 0.003 | 0.003 | 0.003 | 3.7 | 0.008 |  |  |  | 
8 | Cc1c(O)nc(SCc2ccc(F)cc2)nc1Cc1c(Cl)cccc1Cl | inactive | 16 | inactive | 0.11 | 27 | > 61 | > 61 | 2.7 |  |  |  | 
9 | Cc1c(O)nc(SCc2ccc(C#N)cc2)nc1Cc1c(F)cccc1F | inactive | 0.76 | inactive | 0.052 | > 65 | > 65 | > 65 | > 65 |  |  |  | 
10 | O=C1Nc2ccc(Cl)cc2[C@@](C#CC2CC2)(C(F)(F)F)O1 [EFAVIRENZ] |  |  |  |  | 0.057 |  | > 0.32 | 0.2 |  |  |  | 
11 | COc1ccc(CS(=O)(=O)c2nc(O)c(C)c(Cc3c(Cl)cccc3Cl)n2)cc1 |  | 0.006 |  | > 2.8 | > 2.8 | > 2.8 | 2.8 | > 2.8 | 27 | 10 |  | 
12 | Cc1c(O)nc(S(=O)(=O)Cc2ccc([N+](=O)[O-])cc2)nc1Cc1c(Cl)cccc1Cl | inactive |  | inactive | > 53 | > 53 | > 53 | > 53 | > 53 |  |  | inactive | 
13 | COc1ccc(CSc2nc(O)c(C)c(Cc3c(F)cccc3F)n2)cc1 |  | 0.007 | inactive | 0.026 | 0.69 | 10 | > 64 | 0.69 |  | 3.5 |  | 
14 | Cc1c(O)nc(SCc2ccc(C#N)cc2)nc1Cc1c(Cl)cccc1Cl | inactive | 103 | inactive | 0.17 | 0.1 | > 60 | > 60 | 1 |  |  |  | 
15 | Cc1c(O)nc(SCc2ccccc2)nc1Cc1c(Cl)cccc1Cl |  | 2.5 | inactive | 0.83 | > 64 | > 64 | > 64 | > 64 |  | 350 |  | 
16 | Cc1c(Cc2c(F)cccc2F)nc(SCc2ccc([N+](=O)[O-])cc2)[nH]c1=O | inactive |  | inactive | 0.074 | > 62 | > 62 | > 62 | > 62 |  |  | inactive | 
17 | Cc1c(O)nc(SCc2ccc([N+](=O)[O-])cc2)nc1Cc1c(Cl)cccc1Cl |  | 0.009 |  | 0.79 | 11 |  | > 58 | 3.3 | 0.22 | 0.12 |  | 31
18 | Cc1c(O)nc(SCc2ccc(O)cc2)nc1Cc1c(Cl)cccc1Cl | inactive |  | inactive | > 41 | > 41 | > 41 | 41 | > 41 |  |  | inactive | 
19 | COc1ccc(CSc2nc(O)c(C)c(Cc3ccc(F)cc3)n2)cc1 | inactive |  | inactive | > 8.9 | > 8.9 | > 8.9 | 8.9 | > 8.9 |  |  | inactive | 
20 | Cc1c(O)nc(SCc2ccc(Cl)cc2)nc1Cc1c(Cl)cccc1Cl | inactive | 20 | inactive | 0.47 | > 59 | > 59 | > 59 | 2.1 |  |  |  | 
21 | COc1cc(CSc2nc(O)c(C)c(Cc3c(Cl)cccc3Cl)n2)cc(OC)c1 | inactive | 256 | inactive | 33 | > 55 | > 55 | > 55 | > 55 |  |  |  | 
22 | Cc1c(O)nc(SCc2cccc(F)c2)nc1Cc1c(Cl)cccc1Cl |  | 2 | inactive | 0.15 | > 61 | > 61 | > 61 | 2.2 |  | 35 |  | 
23 | COc1cc(CSc2nc(O)c(C)c(Cc3c(F)cccc3F)n2)cc(OC)c1 | inactive |  | inactive | 18 | > 60 | > 60 | > 60 | > 60 |  |  | inactive | 
24 | Cc1c(O)nc(SCc2ccc3c(c2)OCO3)nc1Cc1c(Cl)cccc1Cl | inactive | 0.5 | inactive | 0.12 | 5.3 | 33 | > 57 | 0.51 |  |  |  | 
25 | COc1ccc(CSc2nc(O)c(C)c(Cc3c(Cl)cccc3Cl)n2)cc1OC | inactive | 1.2 | inactive | 0.2 | 10 | > 55 | > 55 | 0.93 |  |  |  | 
26 | Cc1ccnc2c1NC(=O)c1cccnc1N2C1CC1 [NEVIRAPINE] |  |  |  | 0.052 | 3.9 | > 7.5 | > 7.5 | > 7.5 | 20 | 8 |  | 
27 | Cc1c(O)nc(SCc2cccc(Cl)c2)nc1Cc1c(Cl)cccc1Cl |  | 2.3 |  | 0.31 | > 59 | > 59 | > 59 | 4.8 | 400 | 400 |  | 
28 | Cc1c(O)nc(SCc2ccc3c(c2)C(=O)c2ccccc2C3=O)nc1Cc1c(Cl)cccc1Cl | inactive | 3.5 | inactive | 13 | > 48 | > 48 | > 48 | > 48 |  |  |  | 
29 | Cc1c(O)nc(SCc2ccc([N+](=O)[O-])cc2)nc1Cc1ccc(F)cc1 | inactive |  | inactive | > 65 | > 65 | > 65 | > 65 | > 65 |  |  | inactive | 
30 | COc1ccc(CSc2nc(O)c(C)c(Cc3c(Cl)cccc3Cl)n2)c(OC)c1 | inactive | 25 | inactive | 1.33 | > 55 | > 55 | > 55 | > 55 |  |  |  | 
